This is an account of results in ChEMBL document CHEMBL4673206, “Truncated Latrunculins as Actin Inhibitors Targeting Plasmodium falciparum Motility and Host Cell Invasion” (J Med Chem, 2016).

Data set [1] is described as follows: Inhibition of actin polymerisation in trophozoite-stage of plasmodium falciparum infected in human erythrocytes assessed as parasite growth inhibition measured after 72 hrs by SYBR dye based FACSort flow cytometry analysis. The data set is classed as cell-based. A digest of the protocol: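 Mature pigmented trophozoites at 0.1% parasitemia, 2% hematocrit, exposed to compound over two invasion cycles for 72 h at 37°C. Fixed with 0.25% glutaraldehyde for 1 h at room temperature, washed, stained with SYBR green, and counted by flow cytometry. Triplicate wells.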

A short description of data set [2]: Inhibition of actin polymerisation in Toxoplasma gondii RH infected in human HFF cells assessed as reduction in invasion incubated for 20 mins prior to infection in HFF cells followed by 1 hr incubation under 5% CO2 and subsequent incubation for 72 hrs in DMEM medium 5% CO2 by crystal violet staining based analysis.
In another data set the test system is HEK293. In words: Cytotoxicity against HEK293 cells assessed as reduction in cell viability incubated for 24 hrs by resazurin staining based assay. The settings on record: human, hek293, 24 h. A digest of the protocol:
(§1)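 HEK293 and HepG2 seeded at 3000 and 5000 cells/well in DMEM with 10% FBS and left to attach 24 h (37°C, 5% CO2). Compounds added as a 1:3 serial dilution from 100 µM top concentration (0.5% DMSO final, 5% FBS final) for 24 h. Resazurin 10 µM added, 3 h, fluorescence at 560/590. Viability normalised to untreated and 100 µM tamoxifen wells; triplicate wells.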
In general terms: Alamar Blue is a resazurin reagent that responds to reducing activity.

A further data set has as its system HepG2. Kind of data set: Cytotoxicity against human HepG2 cells assessed as reduction in cell viability incubated for 24 hrs by resazurin staining based assay. The settings on record: hepg2, 24 h. A digest of the protocol: as §1
Data set [3] can be described thus: Selectivity index, ratio of CC50 for cytotoxicity against human HEK293 cells to EC50 for inhibition of actin polymerisation in trophozoite-stage of plasmodium falciparum. The data set is classed as toxicity, cell-based. To be noted: read-out: Ratio CC50/EC50.
A short description of data set [4]: Selectivity index, ratio of CC50 for cytotoxicity against human HepG2 cells to EC50 for inhibition of actin polymerisation in trophozoite-stage of plasmodium falciparum. The data set is classed as toxicity, cell-based. The settings on record: read-out: Ratio CC50/EC50.
Data set [5] concerns G-actin polymerization. Kind of data set: Inhibition of KMEI-induced pyrene-labelled G-actin polymerization (unknown origin) at 10 uM preincubated for 1 min followed by KMEI addition and measured at 15 secs interval for 90 mins by spectrofluorimetric analysis relative to control. To be noted: human, time 91 min. The gist of the method: (§2)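 Converted to Mg2+ form with EGTA/MgCl2 for 2 min at room temperature; final actin 2.5 µM. Compound in DMSO added for 1 min, then polymerisation started with KMEI (50 mM KCl, 10 mM imidazole pH 7, 1 mM MgCl2, 1 mM EGTA). Fluorescence ex 365/em 407 nm read every 15 s for 90 min; triplicate.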

The subject of data set [6] is G-actin polymerization. Kind of data set: Inhibition of KMEI-induced pyrene-labelled G-actin polymerization (unknown origin) at 100 uM preincubated for 1 min followed by KMEI addition and measured at 15 secs interval for 90 mins by spectrofluorimetric analysis relative to control. The settings on record: human, time 91 min. A digest of the protocol:
as §2

Turning to `COc1ccc(CN2C(=O)SC[C@H]2C2(OC)CC(O)CCO2)cc1` (stereo not given in full), the EC50 (as a rule, the concentration giving half of the maximal effect) in data set [1] is more than 100 µM.

Take `COc1ccc(CN2C(=O)SC[C@H]2C2(OC)CC(OC(=O)c3ccc(I)cc3)CCO2)cc1` (mixture of isomers): the EC50 in data set [1] worked out at 49 µM.

In the case of `COc1ccc(CN2C(=O)SC[C@H]2C2(OC)CC(OC(=O)c3cc(C)ccc3-c3cccs3)CCO2)cc1` (mixture of isomers), the EC50 in data set [1] was found to be 10 µM.

With `COc1ccc(CN2C(=O)SC[C@H]2C2(OC)CC(OC(=O)c3ccco3)CCO2)cc1` (mixture of isomers), the EC50 in data set [1] was determined as 62 µM.

`COc1ccc(CN2C(=O)SC[C@H]2C2(OC)CC(OC(=O)c3ccc(C)cc3-c3ccccc3)CCO2)cc1` (mixture of isomers): the 50% effective concentration (EC50) in data set [1] came out at 13 µM.

Turning to `CCCCC(=O)OC1CCOC(OC)([C@@H]2CSC(=O)N2Cc2ccc(OC)cc2)C1` (mixture of isomers), the EC50 is more than 100 µM in data set [2] and 66 µM in data set [1]. The CC50 (usually the concentration that lowers cell viability or growth by half) turned out to be 103 µM with HEK293 and 111 µM with HepG2. In addition, the selectivity ratio in data set [3] and in data set [4] was 1 throughout.

Take `COc1ccc(CN2C(=O)SC[C@H]2C2(OC)CC(OC(=O)c3cccc(I)c3)CCO2)cc1` (mixture of isomers): in data set [1], the EC50 was found to be 49 µM.

Turning to `COc1ccc(CN2C(=O)SC[C@H]2C2(OC)CC(OC(=O)c3ccccc3C3=CCCCC3)CCO2)cc1` (mixture of isomers), the EC50 was determined as 16 µM in data set [2] and 7 µM in data set [1]. Further, the CC50 in the data set with HEK293 came to 109 µM; with HepG2 it was 123 µM. Further, in the data set with G-actin polymerization [5], the inhibition (as a rule, the percentage by which the read-out fell short of the control) at 1.5 h, 10 µM was less than 10%. Besides, the selectivity ratio in data set [3] turned out to be 14; in data set [4] it was 15. In the data set on G-actin polymerization [6], this compound yielded an inhibition at 1.5 h, 100 µM of less than 10%.

On to `COc1ccc(CN2C(=O)SC[C@H]2C2(OC)CC(OC(=O)c3ccccc3-c3cccc4ccccc34)CCO2)cc1` (mixture of isomers), for which the EC50 in data set [2] is 16 µM; in data set [1], 7 µM. In addition, the CC50 in the data set with HEK293 is 99 µM; in the data set on HepG2 it was 90 µM. Further, the inhibition at 1.5 h, 10 µM in the data set with G-actin polymerization [5] was less than 10%. The selectivity ratio in data set [3] is 17; in data set [4], 15. In the data set with G-actin polymerization [6], this compound yielded an inhibition at 1.5 h, 100 µM of less than 10%.

Turning to `COc1ccc(CN2C(=O)SC[C@H]2C2(OC)CC(OC(=O)c3ccccc3I)CCO2)cc1` (mixture of isomers), the inhibition at 1.5 h, 10 µM in the data set with G-actin polymerization [5] was less than 10%. Moreover, the EC50 in data set [1] is 17 µM. Also, the inhibition at 1.5 h, 100 µM in the data set on G-actin polymerization [6] is less than 10%.

Regarding `CCC/C=C/c1ccccc1C(=O)OC1CCOC(OC)([C@@H]2CSC(=O)N2Cc2ccc(OC)cc2)C1` (mixture of isomers), the EC50 in data set [1] was found to be 49 µM.

`COc1ccc(CN2C(=O)SC[C@H]2C2(OC)CC(OC(=O)C3CCCC3)CCO2)cc1` (mixture of isomers): the EC50 is more than 100 µM in data set [2] and 66 µM in data set [1].

Regarding `COc1ccc(CN2C(=O)SC[C@H]2C2(OC)CC(OC(=O)c3ccc(-c4cccs4)cc3)CCO2)cc1` (mixture of isomers), the EC50 in data set [1] is 24 µM.

Consider `COc1ccc(CN2C(=O)SC[C@H]2C2(OC)CC(OC(=O)c3ccccc3)CCO2)cc1` (mixture of isomers), for which the EC50 in data set [1] amounted to 31 µM.

As for `COc1ccc(CN2C(=O)SC[C@H]2C2(OC)CC(OC(=O)c3ccc(C)cc3-c3cccs3)CCO2)cc1` (mixture of isomers), in data set [1], the EC50 was determined as 15 µM.

For `COc1ccc(CN2C(=O)SC[C@H]2C2(OC)CC(OC(=O)c3ccccc3-c3cccs3)CCO2)cc1` (mixture of isomers), the EC50 in data set [2] stood at 19 µM; in data set [1], 7 µM. Also, in the data set on G-actin polymerization [5], the inhibition at 1.5 h, 10 µM is less than 10%. This compound also yielded an inhibition at 1.5 h, 100 µM in the data set with G-actin polymerization [6] of less than 10%.

As to `COc1ccc(CN2C(=O)SC[C@H]2C2(OC)CC(OC(=O)c3cccc(-c4cccs4)c3)CCO2)cc1` (mixture of isomers), the EC50 in data set [1] was found to be 18 µM.

Consider `C/C1=C/C(=O)O[C@@H]2C[C@@H](CC[C@H](C)/C=C\CC1)O[C@@](O)([C@@H]1CSC(=O)N1)C2` [LATRUNCULIN B], for which, in the data set with G-actin polymerization [5], the inhibition at 1.5 h, 10 µM amounted to 100%. Also, in data set [1], the EC50 was found to be 44 µM. Moreover, the inhibition at 1.5 h, 100 µM in the data set with G-actin polymerization [6] amounted to 100%.
